The record followed here is ChEMBL document CHEMBL3352363, “1,4-disubstituted-[1,2,3]triazolyl-containing analogues of MT-II: design, synthesis, conformational analysis, and biological activity” (J Med Chem, 2014).

Holding throughout (format): functional, cell-based
One assay deals with Melanocortin receptor 5 (Mus musculus, UniProt P41149). The assay can be described thus: Activity at mouse MC5R expressed in HEK293 cells assessed as cAMP accumulation by CRE/beta-galactosidase reporter gene assay. In outline: (§1)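 Stably transfected HEK-293 cells transiently transfected with 4 μg CRE/β-galactosidase reporter, 5000–15000 cells plated on collagen-treated wells overnight. Lysates frozen −80 °C; ONPG substrate at 37 °C, OD405 normalized to protein (OD595).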
Melanocortin receptor 5, sequence (P41149 whole entry): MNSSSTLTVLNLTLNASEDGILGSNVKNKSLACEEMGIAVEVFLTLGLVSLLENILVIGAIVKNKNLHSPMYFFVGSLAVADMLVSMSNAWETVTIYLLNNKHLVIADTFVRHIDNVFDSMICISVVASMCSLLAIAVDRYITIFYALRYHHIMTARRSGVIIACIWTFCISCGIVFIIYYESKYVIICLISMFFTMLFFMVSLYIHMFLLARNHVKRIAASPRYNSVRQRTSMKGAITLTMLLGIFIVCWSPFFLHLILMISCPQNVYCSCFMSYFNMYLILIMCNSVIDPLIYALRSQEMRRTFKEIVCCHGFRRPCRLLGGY
For orientation: cAMP levels reflect the balance of adenylyl cyclase and phosphodiesterase activity.

In assay [1] the target is Melanocyte-stimulating hormone receptor (Mus musculus, UniProt Q01727). Description: Activity at mouse MC1R expressed in HEK293 cells assessed as cAMP accumulation by CRE/beta-galactosidase reporter gene assay. The method in brief: as §1
Melanocyte-stimulating hormone receptor, sequence (Q01727 whole entry): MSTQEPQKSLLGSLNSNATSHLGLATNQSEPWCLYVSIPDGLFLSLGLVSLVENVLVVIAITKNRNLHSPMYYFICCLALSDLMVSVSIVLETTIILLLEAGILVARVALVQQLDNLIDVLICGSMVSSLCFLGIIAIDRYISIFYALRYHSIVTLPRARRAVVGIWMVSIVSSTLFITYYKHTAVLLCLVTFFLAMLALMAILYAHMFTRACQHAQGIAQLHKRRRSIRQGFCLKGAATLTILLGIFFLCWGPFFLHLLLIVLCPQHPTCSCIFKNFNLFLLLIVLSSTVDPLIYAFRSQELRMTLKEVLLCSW
The next assay has as its target Melanocortin receptor 4 (Mus musculus, UniProt P56450). Description: Activity at mouse MC4R expressed in HEK293 cells assessed as cAMP accumulation by CRE/beta-galactosidase reporter gene assay. The method in brief: as §1
Another assay addresses Melanocortin receptor 3 (Mus musculus, UniProt P33033). Description: Activity at mouse MC3R expressed in HEK293 cells assessed as cAMP accumulation by CRE/beta-galactosidase reporter gene assay. The method in brief:
as §1

Where a SMILES comes first, the peptide text is derived from it. Bridges are numbered along the chain shown (N, C = ends). Triazole bridges read from a SMILES are 1,4-linked. [ ]: non-standard residue; d: D form. Lys(N3) = [N-]=[N+]=NCCCC[C@H](N)C(=O)O; Nle = CCCC[C@H](N)C(=O)O; Pra = C#CC[C@H](N)C(=O)O

Melanocortin receptor 3, sequence (P33033 whole entry): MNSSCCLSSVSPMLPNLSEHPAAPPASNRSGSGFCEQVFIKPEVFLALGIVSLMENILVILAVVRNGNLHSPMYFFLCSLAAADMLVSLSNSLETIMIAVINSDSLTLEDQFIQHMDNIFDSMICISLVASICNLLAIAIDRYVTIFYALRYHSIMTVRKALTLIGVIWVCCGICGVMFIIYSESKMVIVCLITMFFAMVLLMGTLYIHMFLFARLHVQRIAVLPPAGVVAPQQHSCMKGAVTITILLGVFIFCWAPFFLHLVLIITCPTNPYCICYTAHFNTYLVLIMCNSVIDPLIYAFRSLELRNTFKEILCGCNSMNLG
Melanocortin receptor 4, sequence (P56450 whole entry): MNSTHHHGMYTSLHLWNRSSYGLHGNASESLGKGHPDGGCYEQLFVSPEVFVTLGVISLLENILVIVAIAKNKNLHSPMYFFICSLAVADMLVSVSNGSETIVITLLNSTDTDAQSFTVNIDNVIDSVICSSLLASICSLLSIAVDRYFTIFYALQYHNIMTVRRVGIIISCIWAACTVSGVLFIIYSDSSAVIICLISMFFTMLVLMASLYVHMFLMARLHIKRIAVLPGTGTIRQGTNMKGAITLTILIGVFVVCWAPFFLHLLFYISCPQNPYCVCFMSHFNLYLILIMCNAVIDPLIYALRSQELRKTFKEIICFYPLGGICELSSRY

Take `C#CC[C@H](NC(=O)[C@H](Cc1c[nH]c2ccccc12)NC(=O)[C@H](CCCNC(=N)N)NC(=O)[C@@H](Cc1ccccc1)NC(=O)[C@H](Cc1cnc[nH]1)NC(=O)[C@H](CCCCN=[N+]=[N-])NC(=O)[C@H](CCCC)NC(C)=O)C(N)=O`: the EC50 (as a rule, the concentration giving half of the maximal effect) at Melanocortin receptor 5 turned out to be 1.9 nM.

Take `CCCC[C@H](NC(C)=O)C(=O)N[C@H]1Cc2cn(nn2)CCCC[C@@H](C(N)=O)NC(=O)[C@H](Cc2c[nH]c3ccccc23)NC(=O)[C@H](CCCNC(=N)N)NC(=O)[C@@H](Cc2ccccc2)NC(=O)[C@H](Cc2cnc[nH]2)NC1=O`: the concentration giving a half-maximal response (EC50) stood at 5.18 nM in assay [1], 1.62 nM at Melanocortin receptor 4, 1.93 nM on Melanocortin receptor 5 and 3.14 nM on Melanocortin receptor 3.

On to `CCCC[C@H](NC(C)=O)C(=O)N[C@@H](CC(=O)O)C(=O)N[C@@H](Cc1c[nH]cn1)C(=O)N[C@H](Cc1ccccc1)C(=O)N[C@@H](CCCN=C(N)N)C(=O)N[C@@H](Cc1c[nH]c2ccccc12)C(=O)N[C@@H](CCCCN)C(N)=O`, for which the EC50 was 0.21 nM at Melanocortin receptor 4 and 1.1 nM at Melanocortin receptor 3.

In the case of `CCCC[C@H](NC(C)=O)C(=O)N[C@H]1CCn2cc(nn2)CC[C@@H](C(N)=O)NC(=O)[C@H](Cc2c[nH]c3ccccc23)NC(=O)[C@H](CCCNC(=N)N)NC(=O)[C@@H](Cc2ccccc2)NC(=O)[C@H](Cc2cnc[nH]2)NC1=O`, the 50% effective concentration (EC50) was 0.2 nM in assay [1], 0.067 nM at Melanocortin receptor 4, 0.07 nM at Melanocortin receptor 5 and 0.29 nM on Melanocortin receptor 3.

Take `CCCC[C@H](NC(C)=O)C(=O)N[C@H]1CCn2cc(nn2)CCC[C@@H](C(N)=O)NC(=O)[C@H](Cc2c[nH]c3ccccc23)NC(=O)[C@H](CCCNC(=N)N)NC(=O)[C@@H](Cc2ccccc2)NC(=O)[C@H](Cc2cnc[nH]2)NC1=O`: the concentration for a half-maximal effect (EC50) in assay [1] was 0.074 nM; at Melanocortin receptor 4, 0.048 nM; at Melanocortin receptor 5, 0.045 nM; at Melanocortin receptor 3 it was 0.2 nM.

On to `CCCC[C@H](NC(C)=O)C(=O)N[C@H]1CCCCc2cn(nn2)C[C@@H](C(N)=O)NC(=O)[C@H](Cc2c[nH]c3ccccc23)NC(=O)[C@H](CCCNC(=N)N)NC(=O)[C@@H](Cc2ccccc2)NC(=O)[C@H](Cc2cnc[nH]2)NC1=O`, for which the EC50 in assay [1] is 0.087 nM; at Melanocortin receptor 3, 0.2 nM.

On to `CCCC[C@H](NC(C)=O)C(=O)N[C@H]1CCCCn2cc(nn2)C[C@@H](C(N)=O)NC(=O)[C@H](Cc2c[nH]c3ccccc23)NC(=O)[C@H](CCCNC(=N)N)NC(=O)[C@@H](Cc2ccccc2)NC(=O)[C@H](Cc2cnc[nH]2)NC1=O` (Ac-[Nle][Lys(N3)]H[dF]RW[Pra]-NH2; triazole 2-7), for which the EC50 stood at 0.85 nM in assay [1], 0.58 nM on Melanocortin receptor 4, 1.76 nM on Melanocortin receptor 5 and 3.7 nM at Melanocortin receptor 3.

For `CCCCCC[C@H](NC(=O)[C@H](Cc1c[nH]c2ccccc12)NC(=O)[C@H](CCCNC(=N)N)NC(=O)[C@@H](Cc1ccccc1)NC(=O)[C@H](Cc1cnc[nH]1)NC(=O)[C@H](CN=[N+]=[N-])NC(=O)[C@H](CCCC)NC(C)=O)C(N)=O`, the EC50 in assay [1] came out at 0.53 nM; at Melanocortin receptor 4, 0.14 nM; on Melanocortin receptor 5 it was 0.13 nM; on Melanocortin receptor 3, 1.32 nM.

In the case of `CCCC[C@H](NC(C)=O)C(=O)N[C@H]1Cn2cc(nn2)CCCC[C@@H](C(N)=O)NC(=O)[C@H](Cc2c[nH]c3ccccc23)NC(=O)[C@H](CCCNC(=N)N)NC(=O)[C@@H](Cc2ccccc2)NC(=O)[C@H](Cc2cnc[nH]2)NC1=O`, the values for the half-maximal effective concentration (EC50) (in assay [1]; on Melanocortin receptor 4; at Melanocortin receptor 3) were 0.53 nM, 0.14 nM and 0.6 nM, respectively.

Turning to `CCCC[C@H](NC(C)=O)C(=O)N[C@H]1CCc2cn(nn2)CCC[C@@H](C(N)=O)NC(=O)[C@H](Cc2c[nH]c3ccccc23)NC(=O)[C@H](CCCNC(=N)N)NC(=O)[C@@H](Cc2ccccc2)NC(=O)[C@H](Cc2cnc[nH]2)NC1=O`, the 50% effective concentration (EC50) in assay [1] came out at 0.11 nM; on Melanocortin receptor 4 it was 0.22 nM; at Melanocortin receptor 5, 0.34 nM; on Melanocortin receptor 3, 0.29 nM.

For the compound `CCCC[C@H](NC(C)=O)C(=O)N[C@H]1CCc2cn(nn2)CC[C@@H](C(N)=O)NC(=O)[C@H](Cc2c[nH]c3ccccc23)NC(=O)[C@H](CCCNC(=N)N)NC(=O)[C@@H](Cc2ccccc2)NC(=O)[C@H](Cc2cnc[nH]2)NC1=O`, the EC50 turned out to be 0.32 nM in assay [1], 0.14 nM at Melanocortin receptor 4, 0.15 nM at Melanocortin receptor 5 and 0.63 nM on Melanocortin receptor 3.

For `CCCC[C@H](NC(C)=O)C(=O)N[C@H]1CCCc2cn(nn2)CC[C@@H](C(N)=O)NC(=O)[C@H](Cc2c[nH]c3ccccc23)NC(=O)[C@H](CCCNC(=N)N)NC(=O)[C@@H](Cc2ccccc2)NC(=O)[C@H](Cc2cnc[nH]2)NC1=O`, the concentration giving a half-maximal response (EC50) in assay [1] was determined as 0.1 nM; on Melanocortin receptor 4, 0.051 nM; at Melanocortin receptor 5 it was 0.042 nM; at Melanocortin receptor 3, 0.21 nM.

Turning to `CCCC[C@H](NC(C)=O)C(=O)N[C@H]1CCCn2cc(nn2)CC[C@@H](C(N)=O)NC(=O)[C@H](Cc2c[nH]c3ccccc23)NC(=O)[C@H](CCCNC(=N)N)NC(=O)[C@@H](Cc2ccccc2)NC(=O)[C@H](Cc2cnc[nH]2)NC1=O`, the EC50 in assay [1] came out at 0.71 nM; at Melanocortin receptor 4 it was 0.85 nM; on Melanocortin receptor 5, 1.88 nM; at Melanocortin receptor 3, 1.91 nM.
